In ChEMBL document CHEMBL1772938, “Optimization of 3-(phenylthio)quinolinium compounds against opportunistic fungal pathogens” (Eur J Med Chem, 2011):
≈ marks a conversion by molar mass, not a printed value.

Experiments:
Aspergillus fumigatus [1] = assay: Antimicrobial activity against Aspergillus fumigatus ATCC 90906 by alamar blue assay; format: functional, organism-based
Method in brief: (§1)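 Modified CLSI broth microdilution. DMSO stocks were serially diluted in saline and run in duplicate. Inoculum was set by the 0.5 McFarland standard in YM broth for MIC, or in RPMI-1640 + 5% Alamar Blue for IC50. The top final concentration was 20 μg/mL. Fluorescence (544ex/590em) was read before and after incubation. IC50 was taken from % growth versus concentration; MIC was read visually as no blue-to-pink change.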

Nakaseomyces glabratus [2] = assay: Antimicrobial activity against Candida glabrata ATCC 90030 by CLSI method; format: functional
Method in brief: (§2)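 Modified CLSI microdilution. DMSO samples were serially diluted in saline and tested in duplicate against inoculum adjusted by the 0.5 McFarland standard. The final test range started at 20 μg/mL. Plates were read before and after incubation. IC50 came from % growth versus concentration; MIC was the lowest concentration without visible growth. Growth, solvent, blank and amphotericin B controls were on each plate.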

Nakaseomyces glabratus [3] = assay: Antimicrobial activity against Candida glabrata ATCC 90030 by alamar blue assay; format: functional, organism-based
Cryptococcus neoformans [4] = assay: Antimicrobial activity against Cryptococcus neoformans ATCC 90113 by alamar blue assay; format: functional, organism-based
Cryptococcus neoformans [5] = assay: Antimicrobial activity against Cryptococcus neoformans ATCC 90113 by CLSI method; format: functional
Method in brief: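 C. neoformans in Sabouraud dextrose broth, inoculum per the 0.5 McFarland standard. Saline serial dilutions of DMSO samples were tested in duplicate, with a final top concentration of 20 μg/mL. OD 630 nm was read before and after incubation. IC50 was derived from % growth versus concentration. MIC was judged visually as the lowest concentration with no detectable growth. Amphotericin B served as the drug control.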

Aspergillus fumigatus [6] = assay: Antimicrobial activity against Aspergillus fumigatus ATCC 90906 by CLSI method; format: functional; method in brief: as §1
[7] = Selectivity index, ratio of TC50 for african green monkey Vero cells to IC50 for Cryptococcus neoformans ATCC 90113; format: toxicity, cell-based; settings: read-out: Selectivity Index
[8] = Cytotoxicity against african green monkey Vero cells after 48 hrs by neutral red assay; format: cell-based; settings: chlorocebus sabaeus, read-out: TC50
Method in brief: (§3)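 VERO kidney cells were seeded at 25,000 cells/well and incubated 24 h. Samples were added up to 10 μg/mL and incubated a further 48 h. Viable cells were counted by neutral red uptake. IC50 came from growth-inhibition dose curves. Doxorubicin was the positive control and DMSO the vehicle control.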

Candida albicans [9] = assay: Antimicrobial activity against Candida albicans ATCC 90028 by CLSI method; format: functional
Method in brief: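 C. albicans inoculum was made to the 0.5 McFarland standard in Sabouraud dextrose broth or RPMI 1640. Samples came from DMSO stocks serially diluted in saline, in duplicate, starting at a final 20 μg/mL. Plates were read at OD 630 nm before and after incubation. IC50 came from the % growth versus concentration plot; MIC was the lowest concentration with no visible growth. Included: growth, solvent and blank controls, plus amphotericin B.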

Candida albicans [10] = assay: Antimicrobial activity against Candida albicans ATCC 90028 by alamar blue assay; format: functional, organism-based
Pichia kudriavzevii [11] = assay: Antimicrobial activity against Candida krusei ATCC 6258 by CLSI method; format: functional; method in brief: as §2
Pichia kudriavzevii [12] = assay: Antimicrobial activity against Candida krusei ATCC 6258 by alamar blue assay; format: functional, organism-based
Vero = assay: Cytotoxicity against african green monkey Vero cells at 10 ug/ml after 48 hrs by neutral red assay; format: cell-based; settings: chlorocebus sabaeus; method in brief: as §3

For Cc1cccc(Sc2cc3ccccc3[n+](CCCCCC3CCCCC3)c2)c1.[I-], the IC50 (Aspergillus fumigatus [1]) was 3.5 µg/mL, the MFC (Nakaseomyces glabratus [2]) was 10 µg/mL and the MIC (Nakaseomyces glabratus [2]) was 10 µg/mL. The IC50 (Nakaseomyces glabratus [3]) was 5.5 µg/mL, the IC50 (Cryptococcus neoformans [4]) was 0.2 µg/mL and the MFC (Cryptococcus neoformans [5]) was 0.4 µg/mL. The MIC (Cryptococcus neoformans [5]) was 0.3 µg/mL, the MFC (Aspergillus fumigatus [6]) was 5 µg/mL and the MIC (Aspergillus fumigatus [6]) was 5 µg/mL. For the same compound, the selectivity ratio [7] was 19, the CC50 at 48 h [8] was 3.7 µg/mL and the MFC (Candida albicans [9]) was 5 µg/mL. The MIC (Candida albicans [9]) was 2.5 µg/mL, the IC50 (Candida albicans [10]) was 1.4 µg/mL and the MFC (Pichia kudriavzevii [11]) was 1.3 µg/mL. For the same compound, the MIC (Pichia kudriavzevii [11]) was 0.6 µg/mL and the IC50 (Pichia kudriavzevii [12]) was 0.4 µg/mL.
In the case of FC(F)(F)c1ccc(Sc2cc3ccccc3[n+](CCCCCc3ccccc3)c2)cc1.[I-], the IC50 (Aspergillus fumigatus [1]) is reported as 15 µg/mL, the IC50 (Cryptococcus neoformans [4]) is reported as 2.7 µg/mL and the MFC (Cryptococcus neoformans [5]) is reported as 10 µg/mL. The MIC (Cryptococcus neoformans [5]) was 5 µg/mL, the MFC (Aspergillus fumigatus [6]) was over 20 µg/mL and the MIC (Aspergillus fumigatus [6]) was over 20 µg/mL. The CC50 at 48 h [8] was 10 µg/mL, the MFC (Candida albicans [9]) was over 20 µg/mL and the MIC (Candida albicans [9]) was 20 µg/mL. It also gave an IC50 (Candida albicans [10]) of 11 µg/mL.
C[C@@H]1[C@H](O)[C@@H](C)/C=C/C=C/C=C/C=C/C=C/C=C/C=C/[C@H](O[C@@H]2O[C@H](C)[C@@H](O)[C@H](N)[C@@H]2O)C[C@@H]2O[C@](O)(C[C@@H](O)C[C@@H](O)[C@H](O)CC[C@@H](O)C[C@@H](O)CC(=O)O[C@H]1C)C[C@H](O)[C@H]2C(=O)O [AMPHOTERICIN B] showed an MFC (Nakaseomyces glabratus [2]) of 2.5 µg/mL (≈ 2.71 µM), an MIC (Nakaseomyces glabratus [2]) of 1.3 µg/mL (≈ 1.41 µM) and an IC50 (Nakaseomyces glabratus [3]) of 0.6 µg/mL (≈ 0.649 µM). The MFC (Cryptococcus neoformans [5]) was 5 µg/mL (≈ 5.41 µM), the MIC (Cryptococcus neoformans [5]) was 1.3 µg/mL (≈ 1.41 µM) and the MFC (Aspergillus fumigatus [6]) was 5 µg/mL (≈ 5.41 µM). It also gave an MIC (Aspergillus fumigatus [6]) of 1.3 µg/mL (≈ 1.41 µM), a selectivity ratio [7] of 14 and a CC50 at 48 h [8] of 6.5 µg/mL (≈ 7.03 µM). The MFC (Candida albicans [9]) was 1.3 µg/mL (≈ 1.41 µM), the MIC (Candida albicans [9]) was 1.3 µg/mL (≈ 1.41 µM) and the MFC (Pichia kudriavzevii [11]) was 2.5 µg/mL (≈ 2.71 µM). For the same compound, the MIC (Pichia kudriavzevii [11]) was 2.5 µg/mL (≈ 2.71 µM) and the IC50 (Pichia kudriavzevii [12]) was 0.9 µg/mL (≈ 0.974 µM).
With COc1ccc(Sc2cc3ccccc3[n+](CCCCCc3ccccc3)c2)cc1.[I-] the IC50 (Aspergillus fumigatus [1]) was 4.5 µg/mL, the IC50 (Cryptococcus neoformans [4]) was 15 µg/mL and the MFC (Cryptococcus neoformans [5]) was under 20 µg/mL. The MIC (Cryptococcus neoformans [5]) was 20 µg/mL, the MFC (Aspergillus fumigatus [6]) was over 20 µg/mL and the MIC (Aspergillus fumigatus [6]) was 20 µg/mL. The CC50 at 48 h [8] was 10 µg/mL, the MFC (Candida albicans [9]) was over 20 µg/mL and the MIC (Candida albicans [9]) was over 20 µg/mL. It also gave an IC50 (Candida albicans [10]) of over 20 µg/mL.
For FC(F)(F)c1cccc(Sc2cc3ccccc3[n+](CCCCCc3ccccc3)c2)c1.[I-], the IC50 (Aspergillus fumigatus [1]) was 17 µg/mL, the IC50 (Cryptococcus neoformans [4]) was 2.1 µg/mL and the MFC (Cryptococcus neoformans [5]) was 10 µg/mL. It also gave an MIC (Cryptococcus neoformans [5]) of 5 µg/mL, an MFC (Aspergillus fumigatus [6]) of over 20 µg/mL and an MIC (Aspergillus fumigatus [6]) of over 20 µg/mL. It also gave an MFC (Candida albicans [9]) of over 20 µg/mL, an MIC (Candida albicans [9]) of over 20 µg/mL and an IC50 (Candida albicans [10]) of 14 µg/mL. For the same compound, the Activity (Vero) was “Non-toxic”.
In the case of Oc1ccccc1Sc1cc2ccccc2[n+](CCCCCC2CCCCC2)c1.[I-], the IC50 (Aspergillus fumigatus [1]) is reported as 3.9 µg/mL, the MFC (Nakaseomyces glabratus [2]) is reported as over 20 µg/mL and the MIC (Nakaseomyces glabratus [2]) is reported as 20 µg/mL. It also gave an IC50 (Nakaseomyces glabratus [3]) of 12 µg/mL, an IC50 (Cryptococcus neoformans [4]) of 1 µg/mL and an MFC (Cryptococcus neoformans [5]) of 1.3 µg/mL. For the same compound, the MIC (Cryptococcus neoformans [5]) was 1.3 µg/mL, the MFC (Aspergillus fumigatus [6]) was over 20 µg/mL and the MIC (Aspergillus fumigatus [6]) was 10 µg/mL. It also gave a selectivity ratio [7] of 9.3, a CC50 at 48 h [8] of 9.3 µg/mL and an MFC (Candida albicans [9]) of 20 µg/mL. The MIC (Candida albicans [9]) was 10 µg/mL, the IC50 (Candida albicans [10]) was 4.7 µg/mL and the MFC (Pichia kudriavzevii [11]) was 10 µg/mL. The MIC (Pichia kudriavzevii [11]) was 10 µg/mL and the IC50 (Pichia kudriavzevii [12]) was 4.4 µg/mL.
With Cc1ccccc1Sc1cc2ccccc2[n+](CCCCCC2CCCCC2)c1.[I-] the IC50 (Aspergillus fumigatus [1]) was 4.8 µg/mL, the MFC (Nakaseomyces glabratus [2]) was 20 µg/mL and the MIC (Nakaseomyces glabratus [2]) was 20 µg/mL. It also gave an IC50 (Nakaseomyces glabratus [3]) of 13 µg/mL, an IC50 (Cryptococcus neoformans [4]) of 0.3 µg/mL and an MFC (Cryptococcus neoformans [5]) of 1.3 µg/mL. For the same compound, the MIC (Cryptococcus neoformans [5]) was 0.6 µg/mL, the MFC (Aspergillus fumigatus [6]) was over 20 µg/mL and the MIC (Aspergillus fumigatus [6]) was 10 µg/mL. The selectivity ratio [7] was 13, the CC50 at 48 h [8] was 4 µg/mL and the MFC (Candida albicans [9]) was 10 µg/mL. For the same compound, the MIC (Candida albicans [9]) was 5 µg/mL, the IC50 (Candida albicans [10]) was 1.7 µg/mL and the MFC (Pichia kudriavzevii [11]) was 1.3 µg/mL. The MIC (Pichia kudriavzevii [11]) was 1.3 µg/mL and the IC50 (Pichia kudriavzevii [12]) was 0.6 µg/mL.
Brc1ccccc1Sc1cc2ccccc2[n+](CCCCCc2ccccc2)c1.[I-] gave an IC50 (Aspergillus fumigatus [1]) of 1 µg/mL, an IC50 (Cryptococcus neoformans [4]) of 3 µg/mL and an MFC (Cryptococcus neoformans [5]) of 20 µg/mL. It also gave an MIC (Cryptococcus neoformans [5]) of 5 µg/mL, an MFC (Aspergillus fumigatus [6]) of over 20 µg/mL and an MIC (Aspergillus fumigatus [6]) of 2.5 µg/mL. For the same compound, the CC50 at 48 h [8] was 10 µg/mL, the MFC (Candida albicans [9]) was over 20 µg/mL and the MIC (Candida albicans [9]) was 20 µg/mL. The IC50 (Candida albicans [10]) was 10 µg/mL.
Work on Cc1ccc(Sc2cc3ccccc3[n+](CCCCCc3ccccc3)c2)cc1.[I-] yielded an IC50 (Aspergillus fumigatus [1]) of 16 µg/mL, an IC50 (Cryptococcus neoformans [4]) of 1.2 µg/mL and an MFC (Cryptococcus neoformans [5]) of 5 µg/mL. It also gave an MIC (Cryptococcus neoformans [5]) of 2.5 µg/mL, an MFC (Aspergillus fumigatus [6]) of over 20 µg/mL and an MIC (Aspergillus fumigatus [6]) of over 20 µg/mL. The CC50 at 48 h [8] was 4.2 µg/mL, the MFC (Candida albicans [9]) was over 20 µg/mL and the MIC (Candida albicans [9]) was over 20 µg/mL. It also gave an IC50 (Candida albicans [10]) of over 20 µg/mL.
In the case of COc1ccccc1Sc1cc2ccccc2[n+](CCCCCc2ccccc2)c1.[I-], the IC50 (Aspergillus fumigatus [1]) is reported as 8 µg/mL, the IC50 (Cryptococcus neoformans [4]) is reported as 15 µg/mL and the MFC (Cryptococcus neoformans [5]) is reported as over 20 µg/mL. The MIC (Cryptococcus neoformans [5]) was over 20 µg/mL, the MFC (Aspergillus fumigatus [6]) was over 20 µg/mL and the MIC (Aspergillus fumigatus [6]) was over 20 µg/mL. It also gave a CC50 at 48 h [8] of 4.3 µg/mL, an MFC (Candida albicans [9]) of over 20 µg/mL and an MIC (Candida albicans [9]) of over 20 µg/mL. For the same compound, the IC50 (Candida albicans [10]) was over 20 µg/mL.
